Laboratory results published in ChEMBL document CHEMBL4257441, “Protection effect of intracellular melanin from Lachnum YM156 and Haikunshenxi capsule combination on adenine-induced chronic renal failure in mice” (Medchemcomm, 2017).
The source made the active and inactive calls. The rule behind the calls is not given here.

Key:
[1] = system: Mus musculus; assay: Protective effect against adenine-induced chronic renal failure in ig dosed Kunming mouse assessed as increase in total protein levels in serum administered as qd for 4 successive weeks by coomassie brilliant blue method; type: functional, organism-based
How it was run: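 Adenine-fed CRF model in male Kunming mice (20 ± 5 g) housed at 18–20 °C on a 12 h light/dark cycle. Oral dosing at 100 or 200 mg kg–1, with or without Haikunshenxi capsule; ten mice per group. Serum creatinine, BUN, total protein and albumin measured, each group compared with the model group.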

[2] = system: Mus musculus; assay: Protective effect against adenine-induced chronic renal failure in Kunming mouse assessed as weight growth rate at 100 mg/kg, ig qd administered for 4 successive weeks with haikunshenxi capsule measured 24 hrs post last dose (reference value: 32.42 +/- 1.43%); type: functional
How it was run: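 Male Kunming mice (20 ± 5 g) kept on a 12 h light/dark cycle at 18–20 °C on a standard diet. CRF induced by chronic dietary adenine. Test material given orally at 100 or 200 mg kg–1, alone or with Haikunshenxi capsule, alongside normal, model and capsule-only groups; ten mice per group. Weight growth rate recorded in %, kidney index in mg g–1.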

[3] = system: Mus musculus; assay: Protective effect against adenine-induced chronic renal failure in Kunming mouse assessed as kidney index at 200 mg/kg, ig qd administered for 4 successive weeks with haikunshenxi capsule measured 24 hrs post last dose (reference value: 1.94 +/- 0.03 mg/g); type: functional
How it was run: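 Male Kunming mice (20 ± 5 g) were housed on a 12 h light/dark cycle at 18–20 °C. Chronic renal failure was induced by long-term dietary adenine. The melanin was given orally at 100 or 200 mg kg–1, alone or with Haikunshenxi capsule as positive drug, with ten mice per group. Weight growth rate (%) and kidney index (mg g–1) were recorded.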

[4] = system: Mus musculus; assay: Protective effect against adenine-induced chronic renal failure in Kunming mouse assessed as nephridial SOD levels at 100 mg/kg, ig qd administered for 4 successive weeks by hydroxylamine method (reference value: 30.45 +/- 1.12 U/mg); type: functional
[5] = system: Mus musculus; assay: Protective effect against adenine-induced chronic renal failure in Kunming mouse assessed as nephridial SOD levels at 100 mg/kg, ig qd administered for 4 successive weeks with haikunshenxi capsule by hydroxylamine method (reference value: 30.45 +/- 1.12 U/mg); type: functional
[6] = system: Mus musculus; assay: Protective effect against adenine-induced chronic renal failure in Kunming mouse assessed as nephridial GSH-PX levels at 100 mg/kg, ig qd administered for 4 successive weeks by colorimetric method (reference value: 688.45 +/- 12.67 U/L); type: functional
[7] = system: Mus musculus; assay: Protective effect against adenine-induced chronic renal failure in Kunming mouse assessed as nephridial GSH-PX levels at 200 mg/kg, ig qd administered for 4 successive weeks by colorimetric method (reference value: 688.45 +/- 12.67 U/L); type: functional
[8] = system: Mus musculus; assay: Protective effect against adenine-induced chronic renal failure in Kunming mouse assessed as nephridial GSH-PX levels at 200 mg/kg, ig qd administered for 4 successive weeks with haikunshenxi capsule by colorimetric method (reference value: 688.45 +/- 12.67 U/L); type: functional
[9] = system: Mus musculus; assay: Protective effect against adenine-induced chronic renal failure in Kunming mouse assessed as nephridial GSH levels at 100 mg/kg, ig qd administered for 4 successive weeks with haikunshenxi capsule by colorimetric method (reference value: 3.05 +/- 0.11 mg/g); type: functional
[10] = system: Mus musculus; assay: Protective effect against adenine-induced chronic renal failure in Kunming mouse assessed as nephridial MDA levels at 200 mg/kg, ig qd administered for 4 successive weeks with haikunshenxi capsule by thiobarbituric acid method (reference value: 5.05 +/- 0.15 nmol/ml); type: functional
[11] = system: Mus musculus; assay: Protective effect against adenine-induced chronic renal failure in ig dosed Kunming mouse assessed as decrease in nephridial MDA levels administered as qd for 4 successive weeks by thiobarbituric acid method; type: functional, organism-based
How it was run: (§1)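 Male Kunming mice (20 ± 5 g) given dietary adenine to induce CRF, then dosed orally at 100 or 200 mg kg–1, with or without Haikunshenxi capsule; n = 10 per group. Kidney homogenate assayed for SOD and CAT (U mg–1 protein), GSH-Px (U L–1), GSH (mg g–1 protein) and MDA (nmol mL–1).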

[12] = system: Mus musculus; assay: Protective effect against adenine-induced chronic renal failure in ig dosed Kunming mouse assessed as increase in nephridial CAT levels administered as qd for 4 successive weeks with haikunshenxi capsule by visible spectrometry method; type: functional, organism-based; how it was run: as §1
[13] = system: Mus musculus; assay: Protective effect against adenine-induced chronic renal failure in ig dosed Kunming mouse assessed as increase in nephridial GSH levels administered as qd for 4 successive weeks with haikunshenxi capsule by colorimetric method; type: functional, organism-based; how it was run: as §1
[14] = system: Mus musculus; assay: Protective effect against adenine-induced chronic renal failure in ig dosed Kunming mouse assessed as decrease in nephridial MDA levels administered as qd for 4 successive weeks with haikunshenxi capsule by thiobarbituric acid method; type: functional, organism-based; how it was run: as §1
[15] = system: Mus musculus; assay: Protective effect against adenine-induced chronic renal failure in Kunming mouse assessed as nephridial IL-1beta levels at 100 mg/kg, ig qd administered for 4 successive weeks (reference value: 18.34 +/- 0.25 pg/ml); type: functional
[16] = system: Mus musculus; assay: Protective effect against adenine-induced chronic renal failure in Kunming mouse assessed as nephridial IL-6 levels at 100 mg/kg, ig qd administered for 4 successive weeks (reference value: 20.85 +/- 0.11 pg/ml); type: functional
[17] = system: Mus musculus; assay: Protective effect against adenine-induced chronic renal failure in Kunming mouse assessed as nephridial IL-6 levels at 100 mg/kg, ig qd administered for 4 successive weeks with haikunshenxi capsule (reference value: 20.85 +/- 0.11 pg/ml); type: functional
[18] = system: Mus musculus; assay: Protective effect against adenine-induced chronic renal failure in Kunming mouse assessed as nephridial iNOS levels at 100 mg/kg, ig qd administered for 4 successive weeks with haikunshenxi capsule (reference value: 1.98 +/- 0.12 U/mg); type: functional
[19] = system: Mus musculus; assay: Protective effect against adenine-induced chronic renal failure in ig dosed Kunming mouse assessed as decrease in nephridial IL-6 levels administered as qd for 4 successive weeks with haikunshenxi capsule; type: functional, organism-based
How it was run: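 CRF model made by chronic dietary adenine in male Kunming mice (20 ± 5 g); oral dosing at 100 or 200 mg kg–1, alone or with Haikunshenxi capsule; ten mice per group. Kidney tissue TNF-α, IL-1β and IL-6 measured as pg per mg protein, and iNOS activity as U mg–1 protein.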

[20] = system: Mus musculus; assay: Protective effect against adenine-induced chronic renal failure in Kunming mouse assessed as reduction in number of adenine crystals at 200 mg/kg, ig qd administered for 4 successive weeks with haikunshenxi capsule by haematoxylin and eosin dye-based optical microscopic method; type: functional, organism-based
How it was run: (§2)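 Kidneys were taken from male Kunming mice given an adenine diet plus oral melanin (100 or 200 mg kg–1), with or without Haikunshenxi capsule, ten per group. Histological sections were examined at 400× for glomeruli, tubules, adenine crystals, tubular atrophy and interstitial fibrosis.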

[21] = system: Mus musculus; assay: Protective effect against adenine-induced chronic renal failure in Kunming mouse assessed as reduction in interstitial fibrosis at 200 mg/kg, ig qd administered for 4 successive weeks with haikunshenxi capsule by haematoxylin and eosin dye-based optical microscopic method; type: functional, organism-based; how it was run: as §2
[22] = system: Mus musculus; assay: Protective effect against adenine-induced chronic renal failure in Kunming mouse assessed as appearance of complete glomeruli in kidney at 100 mg/kg, ig qd administered for 4 successive weeks by haematoxylin and eosin dye-based optical microscopic method; type: functional, organism-based; how it was run: as §2

Cc1c(=O)c(=O)c2c3c[nH]c4c(C)c(=O)c(=O)c(c5c[nH]c1c52)c43
Activity [1]: Dose-dependent effect | Activity [2]: 54.34% | Activity [3]: 1.13 mg/g | Activity [4]: 32.32 U/mg | Activity [5]: 46.52 U/mg | Activity [6]: 743.09 U/L | Activity [7]: 790.43 U/L | Activity [8]: 878.91 U/L | Activity [9]: 5.23 mg/g | Activity [10]: 2.88 nmol/mL | Activity [11]: Dose-dependent effect | Activity [12]: Dose-dependent effect | Activity [13]: Dose-dependent effect | Activity [14]: Dose-dependent effect | Activity [15]: 17.66 pg/mL | Activity [16]: 18.27 pg/mL | Activity [17]: 12.07 pg/mL | Activity [18]: 0.79 U/mg | Activity [19]: Dose-dependent effect | Activity [20]: Active | Activity [21]: Active | Activity [22]: Active
